Hits are enriched below; roughly 1.4% of the tested compounds scored in any of these assays.
JMJD2C inh: inhibitors of GASC-1 histone demethylase, primary screen, biochemical, fluorescence, DELFIA europium | Lysine-specific demethylase 4C (Homo sapiens), Q9H3R0 | GST-JMJD2C(1-420) H3K9me3 demethylation | inhibition, % at 2.35 µM | actives 0.069% (n = 330,000) | AID 2099, 2009;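 active means more than half of a compound's replicate wells show inhibition beyond 50%, single wells judged on their own value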;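 further: signal counts dimethyl H3K9 product captured on neutravidin plate; 0% = median of DMSO wells and 100% = 0.3 times that DMSO median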
Target sequence (Q9H3R0 1-420 limits assumed): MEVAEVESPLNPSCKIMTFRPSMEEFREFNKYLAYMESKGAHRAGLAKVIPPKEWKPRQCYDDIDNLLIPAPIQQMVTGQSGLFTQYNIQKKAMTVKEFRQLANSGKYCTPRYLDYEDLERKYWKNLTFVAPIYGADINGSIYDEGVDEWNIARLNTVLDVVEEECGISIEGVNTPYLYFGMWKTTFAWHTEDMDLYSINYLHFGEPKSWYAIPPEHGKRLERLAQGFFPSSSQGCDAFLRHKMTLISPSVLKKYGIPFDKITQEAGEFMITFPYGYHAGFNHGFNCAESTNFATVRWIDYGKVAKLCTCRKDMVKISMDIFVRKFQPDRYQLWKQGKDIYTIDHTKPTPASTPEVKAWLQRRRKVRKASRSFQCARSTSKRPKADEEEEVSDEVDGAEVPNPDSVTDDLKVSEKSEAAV
HIF activator: HIF pathway transcriptional activators, primary screen, cell-based, U2OS HRE-luciferase, luminescence; U2OS HRE-luciferase reporter; normalized: DMSO 0%, desferrioxamine 100%; activation, % at 7.5 µM (by protocol); actives 0.32% (n = 300,000); AID 1910, 2009;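 active means mean activation of at least 10% of the iron chelator positive control signal, with at least half of replicates also reaching 10%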
T cell modulator: modulators of CD8 T cell-vesicle binding, primary screen, mouse 2C CD8+ T cells, flow cytometry; 2C CD8+ T cell-vesicle binding; stronger effect = lower value; AID 2052, 2009; response (vesicle binding), % at 7 µM; actives 0.068% (n = 330,000);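 active means response, share of CD8 T cells binding vesicles, and their 90th percentile fluorescence all below set limits, cut at about 80% in these data, passing the limit was not always enough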;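 further: values below 100% mean blocked vesicle binding to the CD8+ T cells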
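Benchmarks: naked versus QL9-loaded vesicles / Assay system: purified 2C TCR transgenic mouse naive CD8+ T cells / Technique: high-throughput flow cytometry with anti-B7-1 and anti-CD8 staining / Timing: Cell–vesicle co-incubation 1.5 h at 37 °C, staining 20 min on ice / Read-out: percent CD8+ FL2 mean versus row control / Probe or stimulus: QL9-loaded Drosophila micro-vesicles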
SUMO Mot1 rescue: yeast Mot1-301 growth rescue at high temperature, primary screen, SUMOylation pathway inhibitor project, S. cerevisiae, ATP luminescence, 38.5C. S. cerevisiae Mot1-301 growth rescue; percent above DMSO median, 100 means doubled. AID 2716, 2010. growth rescue, % at 18.8 µM. actives 1% (n = 320,000);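 active means every valid replicate shows activation above 250% relative to neutral control wells; inactive means the rest, any valid replicate at or below 250%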;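 further: OY570 slx delta 5 strain wells were the positive control but not used for scaling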
Mot1 SUMO dose: growth restoration of Mot1-301 yeast on galactose, dose response, SUMO pathway inhibitor project, whole organism, S. cerevisiae, ATP luminescence, cherry-picked samples. 2,300 tested, under 10 active. shares compounds with SUMO Mot1 rescue. AID 493004, 2010. S. cerevisiae Mot1-301 galactose growth, 24 h; -100 = growth of slx-deleted rescue strain. growth activity, percent, % at 42 µM;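 active means Signal drops as the depositor expects, and the fitted half-maximal dose is no more than ten times the top valid tested dose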;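 further: more negative values mean stronger growth rescue toward the control strain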
* hit, by the source's call; [ ] = dose if it differs, or a comment.

COc1cccc(C(=O)OCC(=O)NCCC2=CCCCC2)c1 was read as JMJD2C inh -7, T cell modulator 503 and SUMO Mot1 rescue 14.
Screening COc1ccc(Cc2nnc(NCCO)[nH]c2=O)cc1 returned JMJD2C inh 7, HIF activator -1, T cell modulator 396, SUMO Mot1 rescue 446* and Mot1 SUMO dose 0.
For O=C(/C=C/c1ccco1)NC(=S)Nc1ccccc1 the results were JMJD2C inh -1, HIF activator 5, T cell modulator 326 and SUMO Mot1 rescue -11.
For COc1ccc2c(Cl)c(C(=O)NN3CCN(C)CC3)sc2c1 the results were JMJD2C inh -1, HIF activator 1, T cell modulator 361, SUMO Mot1 rescue 587* and Mot1 SUMO dose -1.
O=C(CCSCCC(=O)NCc1ccco1)NCc1ccco1 was read as JMJD2C inh -3, HIF activator 0, T cell modulator 217 and SUMO Mot1 rescue 7.
COc1ccccc1C(NC(C)=O)c1cc(Cl)c2cccnc2c1O (centres undefined) was read as JMJD2C inh 0, HIF activator 0, T cell modulator 308 and SUMO Mot1 rescue 0.
COc1ccc(CNC(=O)CN(c2ccc(OC)cc2)S(=O)(=O)c2c(C)nn(C)c2C)cc1 was read as JMJD2C inh 5, HIF activator -1, T cell modulator 398 and SUMO Mot1 rescue 131.
For CC(=O)CSc1ncnc2sc3c(c12)CCCC3 the results were JMJD2C inh -14, HIF activator 0, T cell modulator 236, SUMO Mot1 rescue 712* and Mot1 SUMO dose 0.
CC(C)(C)OC(=O)C[C@H]1C/C=C\C[C@@H](CC(=O)NCCO)C(=O)NC[C@@H](c2ccccc2)OC1=O was read as JMJD2C inh -1, T cell modulator 206 and SUMO Mot1 rescue 5.
For COCCN1C(=O)/C(=C/c2cc3c(cc2Br)OCO3)NC1=S the results were JMJD2C inh -19, HIF activator 0, T cell modulator 265, SUMO Mot1 rescue 603* and Mot1 SUMO dose -1.
O=C(Nc1cccc(N=Cc2cc(Br)cc(Br)c2O)c1)c1ccco1 was read as JMJD2C inh 8, HIF activator 0, T cell modulator 608, SUMO Mot1 rescue 766* and Mot1 SUMO dose -1.
CS(=O)(=O)Nc1ccccc1C(=O)NCCSCc1ccccc1 was read as JMJD2C inh -8, HIF activator 0, T cell modulator 130, SUMO Mot1 rescue 523* and Mot1 SUMO dose 0.
Screening CCOC(=O)c1ccc(NC(=O)NCc2ccncc2)cc1 returned JMJD2C inh -8, HIF activator 1, T cell modulator 534, SUMO Mot1 rescue 507* and Mot1 SUMO dose -1.
Screening COc1ccc(-c2[nH]ncc2CNCCn2cccn2)c(F)c1 returned JMJD2C inh 0, HIF activator 0, T cell modulator 553, SUMO Mot1 rescue active and Mot1 SUMO dose 0.
For COc1ccc(-c2nc3ccccc3n2Cc2ccccc2)cc1 the results were JMJD2C inh 3, HIF activator 1, T cell modulator 312 and SUMO Mot1 rescue 6.
For COC(=O)[C@@]12CCCCN1[C@H](c1ccc(-c3cccc(Cl)c3)c(OC)c1)[C@H]1C(=O)N(C)C(=O)[C@H]12 the results were JMJD2C inh 7, HIF activator 0, T cell modulator 391, SUMO Mot1 rescue 766* and Mot1 SUMO dose 0.
For CCC(C)c1ccccc1N1CC(C(=O)Nc2cc(S(=O)(=O)N3CCOCC3)ccc2OC)CC1=O (centres undefined) the results were JMJD2C inh 0, HIF activator -1, T cell modulator 334 and SUMO Mot1 rescue -7.
COc1ccc(C2=Nn3c(nnc3-c3ccco3)SC2)cc1 was read as JMJD2C inh 4, HIF activator 1, T cell modulator inactive, SUMO Mot1 rescue 533* and Mot1 SUMO dose -1.
For CC/C(=N\Nc1ccc([N+](=O)[O-])cc1)c1ccccc1 the results were JMJD2C inh -7, HIF activator 0, T cell modulator 208, SUMO Mot1 rescue 415* and Mot1 SUMO dose 0.
Screening O=C(OCc1ccccc1)c1cccc(-c2nnn(Cc3ccccc3)n2)c1 returned JMJD2C inh 12, HIF activator 0, T cell modulator 352, SUMO Mot1 rescue 391* and Mot1 SUMO dose 0.
O=C(C1CCCN(S(=O)(=O)c2cnc[nH]2)C1)N(CCc1ccccc1)Cc1ccccc1 (centres undefined) was read as JMJD2C inh 4, T cell modulator 392 and SUMO Mot1 rescue -14.
Screening CC(=O)c1cc(CN2CCC(n3nccc3NC(=O)c3ccccc3)CC2)cs1 returned JMJD2C inh -2, HIF activator 0, T cell modulator 319 and SUMO Mot1 rescue -14.
NC(=O)C1CCN(C(=O)/C(=C/c2ccccc2)NC(=O)c2ccccc2)CC1 was read as JMJD2C inh 30, HIF activator -9, T cell modulator 294 and SUMO Mot1 rescue 108.
For Cc1sc(NC(=O)CSC2=NCCS2)nc1-c1ccccc1 the results were JMJD2C inh 21, HIF activator 1, T cell modulator 596, SUMO Mot1 rescue 722* and Mot1 SUMO dose -1.
Screening CSc1c(CN2CCN(C)CC2)c2ccccc2n1C returned JMJD2C inh 10, HIF activator 0, T cell modulator 104 and SUMO Mot1 rescue -6.
For Oc1cccc2ccc(/C=C/c3ccccc3Br)nc12 the results were JMJD2C inh 34, HIF activator -3, T cell modulator 231, SUMO Mot1 rescue 528* and Mot1 SUMO dose 0.
Screening CCC(=O)Nc1sc2c(c1C#N)CCC2 returned JMJD2C inh -7, HIF activator 0, T cell modulator 251 and SUMO Mot1 rescue 5.
For Cc1ccc(-n2c(-c3ccco3)nc3c(cnn3-c3ccc(C)cc3)c2=O)cc1 the results were JMJD2C inh -1, HIF activator 0, T cell modulator 147, SUMO Mot1 rescue 734* and Mot1 SUMO dose 0.
CSc1ccc(/C=C(/Sc2nnc(-c3ccccc3)o2)C(=O)O)cc1 was read as JMJD2C inh -13, HIF activator 0, T cell modulator 159 and SUMO Mot1 rescue 1.
For C=CCOc1ccc(Br)cc1CNC(C)(C)C the results were JMJD2C inh -5, HIF activator 0, T cell modulator 267 and SUMO Mot1 rescue 10.

Bioassay records as filed in PubChem.
